One may read the MIC as the smallest concentration in the dilution series that meets the test's criterion for growth inhibition. Higher therefore signals a less susceptible organism.

SMILES strings stand for the structures. Where a SMILES comes first, the peptide text is derived from it. The star is where a group is joined. X1 = Fc1ccc2c(C3CCN(*)CC3)noc2c1

Type in all cases: functional
The subject of assay [1] is Escherichia coli. Kind of assay: Antimicrobial activity against Escherichia coli after 24 hrs by agar well diffusion method. In outline:
(§1)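 Bacteria grown in nutrient broth at 37 °C for 24 h, subcultured in 25 mL broth at room temperature, then spread on nutrient agar. Wells (6 mm cork borer) filled with 0.1 mL test solution in DMSO, prepared from a 1 mg/mL stock. Amoxicillin as reference, DMSO as negative control. Plates kept 24 h at 37 °C; inhibition zone measured in mm.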
In general terms: Agar diffusion results depend on both activity and mobility in agar.

The subject of assay [2] is Xanthomonas oryzae. The experiment in a line: Antimicrobial activity against Xanthomonas oryzae after 24 hrs by agar well diffusion method.
The test system of assay [3] is Klebsiella pneumoniae. Kind of assay: Antimicrobial activity against Klebsiella pneumoniae after 24 hrs by agar well diffusion method. The method in brief:
as §1

In assay [4] the test system is Staphylococcus. Kind of assay: Antimicrobial activity against coagulase positive Staphylococcus after 24 hrs by agar well diffusion method. The method in brief: as §1
Assay [5] relates to Aspergillus niger. The experiment in a line: Antifungal activity against Aspergillus niger after 24 hrs by agar well diffusion method. In outline: (§2)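 Fungi subcultured in 25 mL nutrient broth for one day to give inoculum, then spread on solidified Sabouraud agar. Wells punched with a 6 mm cork borer and filled with 0.1 mL test solution in DMSO, prepared from a 1 mg/mL stock. Bavistin as reference, DMSO as negative control. Read-out is inhibition zone diameter (mm).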

Assay [6] has as its system Aspergillus flavus. Kind of assay: Antifungal activity against Aspergillus flavus after 24 hrs by agar well diffusion method. The method in brief:
as §2

Assay [7] deals with Fusarium oxysporum. The experiment in a line: Antifungal activity against Fusarium oxysporum after 24 hrs by agar well diffusion method. In outline:
as §2

In assay [8] the test system is Escherichia coli. Kind of assay: Antimicrobial activity against Escherichia coli after 72 hrs by microdilution method. On the technique in general: Dilution methods test growth across graded concentrations, often in twofold steps.
The test system of assay [9] is Xanthomonas oryzae. Kind of assay: Antimicrobial activity against Xanthomonas oryzae after 72 hrs by microdilution method.
Assay [10] has as its system Klebsiella pneumoniae. The experiment in a line: Antimicrobial activity against Klebsiella pneumoniae after 72 hrs by microdilution method.
Assay [11] has as its system Staphylococcus. The experiment in a line: Antimicrobial activity against coagulase positive Staphylococcus after 72 hrs by microdilution method.
Assay [12] has as its system Aspergillus niger. The experiment in a line: Antifungal activity against Aspergillus niger after 72 hrs by microdilution method.
Assay [13] deals with Aspergillus flavus. The experiment in a line: Antifungal activity against Aspergillus flavus after 72 hrs by microdilution method.
Assay [14] concerns Fusarium oxysporum. Kind of assay: Antifungal activity against Fusarium oxysporum after 72 hrs by microdilution method.

In the case of `C[C@H](NC(=O)CNC(=O)CN)C(=O)N1CCC[C@H]1C(=O)N1CCC(c2noc3cc(F)ccc23)CC1.O=C(O)C(F)(F)F` (H-GGAP-X1), the “inhibition zone (IZ)” value in the assay on Escherichia coli [1] came out at 18 mm; with Xanthomonas oryzae [2] it was 13 mm; in the assay on Klebsiella pneumoniae [3], 12 mm; in the assay with Staphylococcus [4], 11 mm; with Aspergillus niger [5], 19 mm; in the assay on Aspergillus flavus [6], 13 mm. For the same molecule, in the assay on Fusarium oxysporum [7], the “inhibition zone (IZ)” value stood at 16 mm. Also, the MIC in the assay on Escherichia coli [8] came to 17 µg/mL; with Xanthomonas oryzae [9], 13 µg/mL; with Klebsiella pneumoniae [10], 14 µg/mL; in the assay on Staphylococcus [11], 16 µg/mL; against Aspergillus niger [12], 15 µg/mL; in the assay on Aspergillus flavus [13], 18 µg/mL. Besides, it took 19 µg/mL to inhibit growth with Fusarium oxysporum [14] (MIC).

Take `NCC(=O)NCC(=O)N[C@@H](Cc1ccccc1)C(=O)N1CCC[C@H]1C(=O)N1CCC(c2noc3cc(F)ccc23)CC1.O=C(O)C(F)(F)F` (H-GGFP-X1): the “inhibition zone (IZ)” value with Escherichia coli [1] came to 22 mm; in the assay on Xanthomonas oryzae [2], 16 mm; in the assay on Klebsiella pneumoniae [3] it was 15 mm; in the assay with Staphylococcus [4] it was 14 mm; in the assay on Aspergillus niger [5], 25 mm; with Aspergillus flavus [6], 16 mm. In addition, in the assay on Fusarium oxysporum [7], the “inhibition zone (IZ)” value stood at 20 mm. Moreover, the minimal inhibitory concentration (MIC) in the assay with Escherichia coli [8] came to 14 µg/mL; in the assay on Xanthomonas oryzae [9] it was 11 µg/mL; in the assay with Klebsiella pneumoniae [10], 11 µg/mL; in the assay on Staphylococcus [11] it was 13 µg/mL; against Aspergillus niger [12], 11 µg/mL; in the assay on Aspergillus flavus [13] it was 15 µg/mL. Moreover, the MIC in the assay with Fusarium oxysporum [14] came out at 16 µg/mL.

Consider `CC(C)[C@H](NC(=O)CN)C(=O)NCC(=O)N[C@H](C(=O)N1CCC[C@H]1C(=O)N1CCC(c2noc3cc(F)ccc23)CC1)C(C)C.O=C(O)C(F)(F)F` (H-GVGVP-X1), for which the “inhibition zone (IZ)” value turned out to be 23 mm in the assay on Escherichia coli [1]; 17 mm in the assay on Xanthomonas oryzae [2]; 17 mm with Klebsiella pneumoniae [3]; 15 mm with Staphylococcus [4]; 27 mm with Aspergillus niger [5]; 17 mm in the assay with Aspergillus flavus [6]. Further, in the assay on Fusarium oxysporum [7], the “inhibition zone (IZ)” value turned out to be 21 mm. The MIC in the assay with Escherichia coli [8] amounted to 11 µg/mL; against Xanthomonas oryzae [9], 10 µg/mL; in the assay with Klebsiella pneumoniae [10], 8 µg/mL; in the assay on Staphylococcus [11] it was 10 µg/mL; with Aspergillus niger [12], 8 µg/mL; in the assay with Aspergillus flavus [13], 9 µg/mL. For the same molecule, the MIC against Fusarium oxysporum [14] is 10 µg/mL.
